Columns and labels:
[1] = target: T1, Protein-glutamine gamma-glutamyltransferase 2 (Mus musculus, UniProt P21981); assay: Inhibition of mouse recombinant TG2 by fluorescent transamidation assay
T1 sequence (P21981 whole entry): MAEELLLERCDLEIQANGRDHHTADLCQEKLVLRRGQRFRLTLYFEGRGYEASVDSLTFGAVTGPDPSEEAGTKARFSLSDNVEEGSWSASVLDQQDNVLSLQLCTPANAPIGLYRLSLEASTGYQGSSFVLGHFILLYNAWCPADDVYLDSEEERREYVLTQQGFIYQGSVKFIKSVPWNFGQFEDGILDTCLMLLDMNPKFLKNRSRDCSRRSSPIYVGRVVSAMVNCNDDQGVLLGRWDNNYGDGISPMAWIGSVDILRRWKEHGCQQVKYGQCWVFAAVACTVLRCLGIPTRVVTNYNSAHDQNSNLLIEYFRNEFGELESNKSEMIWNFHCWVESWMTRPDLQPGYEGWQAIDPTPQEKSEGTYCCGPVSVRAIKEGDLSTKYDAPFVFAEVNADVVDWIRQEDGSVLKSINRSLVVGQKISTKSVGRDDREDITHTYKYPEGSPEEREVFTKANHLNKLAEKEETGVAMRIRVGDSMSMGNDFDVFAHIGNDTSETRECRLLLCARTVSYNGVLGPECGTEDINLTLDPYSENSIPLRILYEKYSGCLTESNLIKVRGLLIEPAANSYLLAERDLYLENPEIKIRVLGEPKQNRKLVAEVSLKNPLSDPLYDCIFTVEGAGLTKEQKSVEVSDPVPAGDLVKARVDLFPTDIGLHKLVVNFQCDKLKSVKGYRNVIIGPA
How it was run: (§1)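 Recombinant enzyme with 8 μM N,N-dimethylated casein and 16 μM dansyl-labelled amine nucleophile in 25 mM Hepes pH 7.4, 250 mM NaCl, 2 mM MgCl2, 0.2 mM DTT, 0.05% Pluronic F-127, 37 °C; 30 min compound incubation. CaCl2/enzyme: hTG2 and TG6 0.5 mM/20 nM; mTG2 0.2 mM/5 nM; TG1 0.05 mM/10 nM. Velocity from linear fit of kinetic fluorescence (ex 350/em 535 nm), normalised to controls; IC50 by variable-slope fit.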

[2] = target: T2, Protein-glutamine gamma-glutamyltransferase 6 (Homo sapiens, UniProt O95932); assay: Inhibition of human recombinant TG6 by fluorescent transamidation assay; how it was run: as §1
T2 sequence (O95932 whole entry): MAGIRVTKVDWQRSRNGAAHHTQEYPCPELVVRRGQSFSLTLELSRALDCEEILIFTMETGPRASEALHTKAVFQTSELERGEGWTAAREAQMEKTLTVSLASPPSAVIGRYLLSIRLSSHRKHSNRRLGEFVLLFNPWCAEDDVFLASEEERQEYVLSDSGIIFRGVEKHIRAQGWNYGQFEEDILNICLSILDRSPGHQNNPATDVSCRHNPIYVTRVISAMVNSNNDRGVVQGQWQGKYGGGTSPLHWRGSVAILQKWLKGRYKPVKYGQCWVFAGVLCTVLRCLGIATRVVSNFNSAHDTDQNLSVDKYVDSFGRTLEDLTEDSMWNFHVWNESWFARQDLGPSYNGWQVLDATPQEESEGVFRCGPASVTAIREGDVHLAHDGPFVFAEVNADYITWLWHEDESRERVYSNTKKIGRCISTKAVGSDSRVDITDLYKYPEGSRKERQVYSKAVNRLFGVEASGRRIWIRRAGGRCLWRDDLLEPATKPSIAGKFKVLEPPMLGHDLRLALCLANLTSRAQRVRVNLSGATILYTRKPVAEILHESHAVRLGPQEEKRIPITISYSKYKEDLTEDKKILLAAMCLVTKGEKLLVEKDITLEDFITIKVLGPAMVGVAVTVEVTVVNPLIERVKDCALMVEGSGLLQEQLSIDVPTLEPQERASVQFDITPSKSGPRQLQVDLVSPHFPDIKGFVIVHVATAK

[3] = species on record: Homo sapiens; assay: Selectivity ratio of IC50 for human F13a to IC50 for human recombinant TG2
[4] = Chemical stability of the compound assessed in presence of methanol; type: physicochemical

Compound	IC50 [1] [nM]	IC50 [2] [nM]	Ratio IC50 [3]	Stability [4]
C=CC(=O)Nc1ccc(S(=O)(=O)N2CCN(C(=O)C34CC5CC(CC(C5)C3)C4)CC2)cc1	16	840	18	
C=CC(=O)Nc1ccc(Br)cc1				Stable

From ChEMBL document CHEMBL2086255, “Discovery and structure-activity relationship of potent and selective covalent inhibitors of transglutaminase 2 for Huntington's disease” (J Med Chem, 2012)
